MLL AF4-AF9 inh: inhibitors of human MLL-AF4/AF9 interaction | 350,000 compounds, 0.47% hits | AID 651704 | inhibition, % at 10 µM | P42568 | AlphaScreen, biotin-AF4 peptide binding to FLAG-AF9;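 active = every replicate reaching a set inhibition limit, whatever the replicate mean, cut at about 25% in these data; inconclusive = mean inhibition reaches that limit but some replicates miss it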
PfHsp90 set2: growth inhibition of yeast expressing Plasmodium Hsp90; S. cerevisiae expressing PfHsp90, BacTiter-Glo ATP, 48 h; yeast lacking PDR1 and PDR3 efflux regulators; inhibition, % at 9.4 µM; 310,000 compounds, 0.32% hits; AID 504621;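 active = every replicate shows inhibition above about 80%, whatever the replicate mean, limit read from the data; inconclusive = mean inhibition reaches the set limit but some replicate falls short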
Cneo AK release: Cryptococcus neoformans lysis via adenylate kinase release | C. neoformans lysis, adenylate kinase release luminescence, 4 h; normalised: neutral wells 0, clomiphene wells 100 | lysis activity, % at 15 µM | 360,000 compounds, 0.2% hits | AID 651654;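 active = mean lysis activity across replicates of at least 80%, whatever share of replicates individually reach that level; inactive = mean lysis activity below 80%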
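Assay system: C. neoformans cells. Amount: yeast cell density of 5 × 10^6 cells/mL. Technique: AK luminescence. Buffer or medium: YPD. Times: static 4 h at 37 °C with compound, 1 h detection. Dosing: single-point compound dose. Read-out: lysis from increased AK signal.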
rRNA inh HTS: inhibitors of bacterial rRNA selective over humanized ribosomes; 350,000 compounds, 1.6% hits; GFP signal change (wild-type ribosome), % (no concentration beside the values); E. coli WT GFP vs humanized-ribosome RFP mutants, fluorescence, 24 h; hits give low values; DMSO median 0, no signal -100;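 active = significant combined selectivity score with lowered wild-type GFP, culture density cut under 30%, mutant RFP and density less affected; inactive = any of these conditions unmet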
S100A4 inh HTS: blocks human S100A4 binding to myosin IIA peptide. S100A4/TAMRA-MyoIIA peptide fluorescence polarization. inhibition, % at 10.7 µM. 360,000 compounds, 0.14% hits. AID 652163. P26447;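 active = mean inhibition of at least 70% across replicates, with every replicate also reaching that level; inconclusive = mean inhibition reaches 70% but some replicates fall short; inactive = mean inhibition below 70%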
Target sequence (P26447 whole entry, looked up): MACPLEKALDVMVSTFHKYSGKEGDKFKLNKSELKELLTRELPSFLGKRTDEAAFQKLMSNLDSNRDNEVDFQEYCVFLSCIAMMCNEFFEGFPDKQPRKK
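Test system – S100A4 monomer (human) · Compound – single-point compound testing · Schedule – 5 min incubation before reading · Probe or stimulus – TAMRA-labelled myosin IIA heavy-chain peptide probe, 5 nM · Benchmarks – neutral control DMSO, positive control TFP · Medium – Calcium-containing HEPES buffer, pH 7.2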
DENV2 CPE rescue: DENV2-induced cell death inhibition; DENV2-infected cells, cytopathic effect rescue, plate reader; CPE inhibition, % at 9.99 µM; 350,000 compounds, 1.7% hits; AID 651640; in the data active = CPE inhibition above about 20%, passing the limit was not always enough; inconclusive = no clear call, values can overlap the other calls; tested in BHK-21 cells
Numbers stand for hits; - = inactive; ? = inconclusive; . = not tested or not shown. This is a sample that favours compounds with a hit; in the whole collection about 3.2% have one here.

SMILES	MLL AF4-AF9 inh	PfHsp90 set2	Cneo AK release	rRNA inh HTS	S100A4 inh HTS	DENV2 CPE rescue
O=C(c1ccc(F)cc1)N1CC(=O)N2[C@H](CO)[C@@H](c3ccc(C4=CCCC4)cc3)[C@H]2C1	.	.	.	-	-	-
O=C(C1CCC1)N1CCCCN2[C@@H](CO)[C@@H](c3ccc(-c4cccc(F)c4)cc3)[C@@H]2C1	-	.	-	.	-	-
COCc1cn(CC[C@@H]2CC[C@H](NC(=O)Cc3cccnc3)[C@H](CO)O2)nn1	-	.	-	-	-	-
CCOC(=O)Cc1csc(NC(=O)Nc2ccc(OC(F)(F)F)cc2)n1	-	-	-	-20.8	-	-
O=C(C[C@@H]1CC[C@H]2[C@@H](COC[C@H](O)CN2Cc2nccs2)O1)NCc1ccccc1	-	.	-	-	-	-
COc1cccc(C(=O)NNC(=O)Cc2ccc(Cl)cc2)c1	-	-	-	-21	-	-
O=C(c1ccc(F)cc1)N1CC(=O)N2[C@@H](CO)[C@H](c3ccc(-c4ccccc4F)cc3)[C@@H]2C1	-	.	.	-	-	-
O=[N+]([O-])c1ccc2nc(C3CCCCC3)[nH]c2c1	-	-	-	-	-	-
C[C@@H]1CN([C@@H](C)CO)C(=O)c2cc(NC(=O)NC3CCCCC3)ccc2O[C@@H]1CN(C)Cc1ccc(C(=O)Nc2ccccc2N)cc1	-	.	.	-	-	-
COc1ccc2nc(C(F)(F)Cl)c(C#N)c(N)c2c1	-	-	.	-39.7	-	-
Cc1ccc(S(=O)(=O)N[C@H]2CC[C@H](CC(=O)NCCN3CCCCC3)O[C@H]2CO)cc1	-	.	-	-	-	-
C[C@H](CO)N1C[C@H](C)[C@H](CN(C)Cc2ccc(C(=O)Nc3ccccc3N)cc2)Oc2c(NS(=O)(=O)c3cn(C)cn3)cccc2C1=O	-	.	.	-	-	34
CCCCNC(=S)Nc1ccccc1Cc1ccccc1	-	.	-	-43	-	-
COc1ccc(CN(C)C[C@@H]2Oc3c(NC(=O)Nc4ccc(OC)cc4)cccc3C(=O)N([C@H](C)CO)C[C@H]2C)cc1	-	.	-	-	-	41.8
O=C(COC(=O)c1cccc(S(=O)(=O)N2CCN(c3ccccc3)CC2)c1)NCC1CCCO1 (configuration not stated)	-	-	-	-	-	-
Cc1ccc(S(=O)(=O)N(C)C[C@H]2OCCCC[C@H](C)Oc3ccc(NS(=O)(=O)c4ccccc4)cc3C(=O)N([C@H](C)CO)C[C@@H]2C)cc1	-	.	-	-	97.1	-
CC[C@]12c3[nH]c4cc(CCC(=O)N(C)C)ccc4c3CCN1C(=O)[C@@H](CC(=O)NCCc1ccccn1)C[C@@H]2C(=O)N1CCN(C(=O)c2ccco2)CC1	-	-	-	-	-	34.8
CC(C)c1ccc(-c2csc3ncnc(N4CCN(C)CC4)c23)cc1	-	-	-	-27.7	-	-
O=C(c1ccccn1)N1CC(=O)N2[C@H](C1)[C@H](c1ccc(C#CCc3ccccc3)cc1)[C@@H]2CO	-	.	.	-	-	54
CCOC(=O)C1=C(C)Nc2ccccc2N=C1NC(=O)C(c1ccccc1)c1ccccc1	-	.	-	-21	-	-
C[C@@H]1CN([C@@H](C)CO)C(=O)c2cc(NC(=O)NC3CCCCC3)ccc2O[C@@H](C)CCCCO[C@H]1CN(C)Cc1ccc2c(c1)OCO2	-	.	-	-	-	45
CCn1cc(Br)c(C(=O)NC(C)c2ccccc2)n1 (configuration not stated)	.	-	-	.	.	.
CN1C(=O)c2cc(NC(=O)c3cscn3)ccc2OC[C@H]2O[C@H](CC(=O)N3CCCCC3)CC[C@H]21	-	.	-	-	-	-
CCCC(=O)N1CC2(CCN(C(=O)CC3CC3)CC2)c2c(n(C)c3cc(OC)ccc23)[C@@H]1CO	-	.	.	-	.	?
O=C(Nc1cc(F)ccc1F)N1CCCCN2[C@H](CO)[C@H](c3ccc(-c4ccncc4)cc3)[C@@H]2C1	-	.	-	-	-	-
Fc1ccccc1CNCCC(Cc1ccccc1)c1ccc2c(c1)OCO2 (configuration not stated)	-	-	-	-51.0	-	-
O=C(NCc1ccccc1)[C@H]1CCCN1C(=O)[C@H]1CCCN1C(=O)c1ccc(Cl)cc1	-	.	.	-	-	44.3

Compound activity from PubChem.
